Laboratory results as given in the EternaBench riboswitch data.

System: MS2 coat protein
Assay: apparent Kd, MS2 coat protein; higher = weaker binding; RNA-MaP array; FMN 200 µM where present
Method in brief: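 Stalled E. coli RNA polymerase produced the designs on Illumina sequencing-chip clusters. SNAP-549-labelled MS2 coat protein was added from 0.7 or 1.5 nM, doubling to 3 µM, without and then with constant ligand, in 100 mM Tris-HCl pH 7.5, 80 mM KCl, 4 mM MgCl2, BSA, DTT, yeast tRNA and Tween-20. The apparent Kd is the median of filtered per-cluster fits of green signal normalised to red-channel RNA signal and control-cluster median Fmax.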

[1] = designed as: OFF switch for flavin mononucleotide, no ligand
[2] = ligand present: flavin mononucleotide, designed as: OFF switch for flavin mononucleotide
[3] = designed as: ON switch for flavin mononucleotide, no ligand
[4] = ligand present: flavin mononucleotide, designed as: ON switch for flavin mononucleotide

UUAAUGUGAGGAUAUCAGGUGUGCUAGAGAACUGGUACAUCUGAGAAGGCACAUGAGGAUCACCCAUGUUCUUC
apparent Kd [1]: 42.8 nM | apparent Kd [2]: 197 nM

AUUGUAUGGAAAGGAUAUAGAAUAUUAUUUUAACAUGAGGAUCACCCAUGUAACCUUAUGUGUAGCUAGAAGGUUCGUUUGUUA
apparent Kd [1]: 88.2 nM | apparent Kd [2]: 97.8 nM

GGACCGAGUGUGAGGAUAUGCUGGUCCUUGGAUCAGCAGAAGGCACAUGAGGAUCACCCAUGUGGUGUCGGUCC
apparent Kd [1]: 573 nM | apparent Kd [2]: 203 nM

AAAAAGCGAGGAUAUACAUGAGGAUCACCCAUGUCAAAAGAAUAUAAAGAAAUAGGAAGUAGAAGGCGCAAAAA
apparent Kd [1]: 55.9 nM | apparent Kd [2]: 56 nM

CUGCCGUAGGAGAAGGACGGCGGGUUAUUUUUGUACAUGAGGAUCACCCAUGUAGGAUAUCCUACGUCAGGCAACCUACUACAG
apparent Kd [1]: 7.26 nM | apparent Kd [2]: 10.2 nM

GCGAUGUUAGGAUAUACAUGAGGAUCACCCAUGUUCAGACUGAGCCUAGAGCGUCUAUGUAGAAGGGACUCGCA
apparent Kd [1]: 27.2 nM | apparent Kd [2]: 43.1 nM

CGUCCUUAGUGAGGAUAUCAGAAAAUACGGAAAUGAGAAGGCACAUGAGGAUCACCCAUGUAAAUAACGGCCGGCCUUGGCAGC
apparent Kd [1]: 6.26 nM | apparent Kd [2]: 13.4 nM

CUGUAGAGUUAGGAUAUCGGCGCGUGAGAAGUUUGAGAAGGGACCACAUGAGGAUCACCCAUGUGUCUUCACCU
apparent Kd [1]: 14.7 nM | apparent Kd [2]: 15.7 nM

GUCGUGUCAGGAUAUACGUUUGUUUCUUUUUUUGUUGUUUAGUAGAAGGGACAUGAGGAUCACCCAUGUUUGUU
apparent Kd [1]: 29.4 nM | apparent Kd [2]: 47.4 nM

AUCAGCUCGUCAGGAUAUACGUCACUCCGUCAGCAGUGUGGUAAGAUCACAUGAGGAUCACCCAUGUAGAAGGGACGAGCUGAU
apparent Kd [1]: 29.5 nM | apparent Kd [2]: 253 nM

AAUUGACACGUAGGAUAUCGCUCUUAAUUAACACGAGAAGGACGUACAUGAGGAUCACCCAUGUUAAAUGGUGUAGUUUAGUUG
apparent Kd [1]: 45.5 nM | apparent Kd [2]: 123 nM

AAUUGGAUGCAGAAGGCAUGGACGACUCGUCACAUUAACAUGAGGAUCACCCAUGUAAUAAGACAUGAGGAUAUGCAUCCUAAA
apparent Kd [3]: 7.68 nM | apparent Kd [4]: 5.49 nM

AUCCUACAUGAGGAUCACCCAUGUGACGCCUCGAUAGGAUAUGCGUGUGCCUUGGCGCAUGCAGAAGGAUUGUUGC
apparent Kd [3]: 149 nM | apparent Kd [4]: 195 nM

GGUGCGAGUGUGAGGAUAUGCUGGUCGUAAGAUCAGCAGAAGGCACAUGAGGAUCACCCAUGUGAAAACGUACC
apparent Kd [1]: 22.3 nM | apparent Kd [2]: 145 nM

GUGCCUUGGGAGAAGGUUACUAGCAAAGCUAUUAAAGGAUAUUCAUACCGGAAACGGACAUGAGGAUCACCCAUGUGGCACAAA
apparent Kd [3]: 1120 nM | apparent Kd [4]: 118 nM

UGUGCGUAUGUGAGGAUAUGCUGGUCCUUGGCUCGGCAGAAGGCACAUGAGGAUCACCCAUGUGGUGUCGUACU
apparent Kd [1]: 108 nM | apparent Kd [2]: 104 nM

ACCGAAUGAACAUGAGGAUCACCCAUGUACAGGAAACUGAAUGAGGAUAUCCAUAGCAAAGCUAUGGAGAAGGCAUGGGUCGGU
apparent Kd [3]: 363 nM | apparent Kd [4]: 110 nM

GAGUACUGAGGAUAUACAUGAGGAUCACCCAUGUGUUCCAACUAGGAAUCUAGAAUAUGUAGAAGGCAGUACUG
apparent Kd [1]: 223 nM | apparent Kd [2]: 211 nM

UGUAUGGACAGAGGAUAUACCGAUAGGAUCUACUAUCGAACAAUUCUCACAUGAGGAUCACCCAUGUAGAAGGCUGUCCAUACU
apparent Kd [1]: 16 nM | apparent Kd [2]: 29.5 nM

AGGUGACAUGAGGAUCACCCAUGUUGCAUAAAACAAGGAUAUGGGUGGCGGGAUCGCCAAUCAGAAGGUGUUCCGA
apparent Kd [3]: 44.1 nM | apparent Kd [4]: 36.9 nM

UACGUUCUACGCGACAUGAGGAUCACCCAUGUUAGCCGAUCACAGGAUAUGUUGGAGCCGGUCGAACAGAAGGGUGAGUCUGCU
apparent Kd [3]: 38.8 nM | apparent Kd [4]: 38.9 nM

UGGGCGAGCCCAGUACUCACACAUGAGGAUCACCCAUGUGACGAGGAUAUAGACAGCGAUGCGUACUAGAAGGCGUCACGGUAA
apparent Kd [1]: 11 nM | apparent Kd [2]: 46.2 nM

GGACCGUGAAGAGUUGGCGGUCGGCAGGAUAUGACAUGAGGAUCACCCAUGUGAACUCCAUUGGGUCAGAAGGGCCACGACACA
apparent Kd [1]: 37.5 nM | apparent Kd [2]: 108 nM

GCCAUCGCAUGAGGAUAUGCUCCGGUUUCCGGAGCAGAAGGUAUGUCAUAAGACAUGAGGAUCACCCAUGUAGUUAAGAUGGCA
apparent Kd [3]: 252 nM | apparent Kd [4]: 30 nM

CGGGCGCCGAAGGGCGAAAGCCCACAUGAGGAUCACCCAUGUAGAAGGAGGGAAGAAACCAAAACCUAGGAUAUACAGGCGCCC
apparent Kd [1]: 7.9 nM | apparent Kd [2]: 10.2 nM

GUCAGCUCGUGAGGAUAUACAACACUGCUUCGACAGUGUAUUAAGAUCACAUGAGGAUCACCCAUGUAGAAGGCACGAGCUGAU
apparent Kd [1]: 13.6 nM | apparent Kd [2]: 211 nM

UAGAAGUCAGGAUAUCCAGCUCGUCACUUGCGUGAUGAGUUGGAGAAGGGACAUGAGGAUCACCCAUGUAAAGC
apparent Kd [1]: 53.7 nM | apparent Kd [2]: 46.5 nM
